Measured values pooled from the literature.
Lines come from different studies, so protocols differ.
Target: Calcium/calmodulin-dependent protein kinase kinase 2 (CAMKK2, Homo sapiens, UniProt Q96RR4)

SMILES | effect on | mode | method | tested at | endpoint | value
Nc1ncc(-c2nc(N3CCOCC3)nc(N3CCOCC3)n2)c(C(F)F)n1 | binding | – | competition with immobilised ligand | 10 µM | remaining binding | 65%
O=c1[nH]c2ccccc2n1C1CCN(Cc2ccc(-c3[nH]c4cc5ncnc5cc4nc3-c3ccccc3)cc2)CC1 | cell-free assay | – | – | 0.5 µM | remaining signal | 112%
Cn1cncc1[C@](O)(COc1ccc(C#N)cc1-c1ccc(OC(F)(F)F)cc1)c1ccc(C#N)cc1 | cell-free assay | – | competition with immobilised ligand | 1 µM | remaining binding | 100%
Cn1cc(-c2cccc(N3CCc4c(sc5c4CC(C)(C)C5)C3=O)c2CO)cc(Nc2ccncn2)c1=O | enzyme activity | inhibitor | – | 1 µM | inhibition | -7%
Cc1nn(C)cc1-c1nc2c(N3CCN(Cc4ccc(Cl)cc4)CC3)c(Cl)cnc2[nH]1 | binding | – | competition with immobilised ligand | 1 µM | remaining binding | 100%
N#CC1(c2ccccn2)CCN(Cc2cc(C(=O)O)c(=O)n3ccccc23)CC1 | cell-free assay | – | competition with immobilised ligand | 1 µM | remaining binding | 100%
CC(C)(C)c1cc(C=C(C#N)C#N)cc(Br)c1O | enzyme activity | inhibitor | – | 0.5 µM | remaining activity | 92.5%
COc1ncccc1-c1cnn2ccc(N3CCN(C(=O)OC(C)C)CC3)nc12 | binding | – | competition with immobilised ligand | 1 µM | remaining binding | 88%
